According to ChEMBL document CHEMBL1275556, “High prevalence of plasmid-mediated quinolone resistance genes qnr and aac(6')-Ib-cr in clinical isolates of Enterobacteriaceae from nine teaching hospitals in China” (2008):
Converted amounts (≈) assume the structure as drawn.

Columns and labels:
[1] = tested on: Citrobacter freundii; experiment: Antimicrobial activity against aac(6')-Ib-cr-positive Citrobacter freundii JS33T harboring qnrA gene by agar dilution method; assay type: functional
How it was run: (§1)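 MICs were determined by the CLSI agar dilution method (M7-A7) and interpreted against CLSI M100-S17 breakpoints.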

[2] = tested on: Citrobacter freundii; experiment: Antimicrobial activity against aac(6')-Ib-cr-positive Citrobacter freundii JN1T by agar dilution method; assay type: functional; how it was run: as §1
[3] = tested on: Enterobacter cloacae; experiment: Antimicrobial activity against aac(6')-Ib-cr-negative Enterobacter cloacae GZ47T harboring qnrB gene by agar dilution method; assay type: functional
[4] = tested on: Enterobacter cloacae; experiment: Antimicrobial activity against aac(6')-Ib-cr-positive Enterobacter cloacae FJ63T harboring qnrS gene by agar dilution method; assay type: functional
[5] = tested on: Enterobacter cloacae; experiment: Antimicrobial activity against aac(6')-Ib-cr-negative Enterobacter cloacae FJ61 harboring GyrA S83I, GyrA D87A, ParC S80I mutant, wild-type GyrB and qnrS genes by agar dilution method; assay type: functional
[6] = tested on: Escherichia coli; experiment: Antimicrobial activity against aac(6')-Ib-cr-negative Escherichia coli PU12 harboring GyrA S83L mutant, wild-type GyrB, ParC and qnrS genes by agar dilution method; assay type: functional; how it was run: as §1
[7] = tested on: Enterobacter cloacae; experiment: Antimicrobial activity against aac(6')-Ib-cr-negative Enterobacter cloacae FJ67 harboring […] and qnrS genes by agar dilution method; assay type: functional
[8] = tested on: Escherichia coli; experiment: Antimicrobial activity against aac(6')-Ib-cr-positive Escherichia coli FJ3T harboring wild-type GyrA, ParC, GyrB and qnrB genes by agar dilution method
[9] = tested on: Klebsiella pneumoniae; experiment: Antimicrobial activity against aac(6')-Ib-cr-positive Klebsiella pneumoniae SY26 harboring GyrA S83I, ParC S80I mutant, wild-type GyrB and qnrB genes by agar dilution method; assay type: functional
How it was run: (§2)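 MICs were determined on clinical isolates by CLSI agar dilution (M7-A7) and interpreted against CLSI M100-S17 breakpoints.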

[10] = tested on: Klebsiella pneumoniae; experiment: Antimicrobial activity against aac(6')-Ib-cr-positive Klebsiella pneumoniae GZ40T harboring qnrB gene by agar dilution method
[11] = tested on: Citrobacter freundii; experiment: Antimicrobial activity against aac(6')-Ib-cr-positive Citrobacter freundii PU55 harboring GyrA T83I, ParC S80I mutant, wild-type GyrB, qnrA genes by agar dilution method; assay type: functional; how it was run: as §1
[12] = tested on: Klebsiella pneumoniae; experiment: Antimicrobial activity against aac(6')-Ib-cr-positive Klebsiella pneumoniae WH99T harboring qnrB gene by agar dilution method; assay type: functional
How it was run: (§3)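 Transconjugants were made by conjugating a qnr/aac(6')-Ib-cr donor with azide-resistant E. coli J53. Selection used Trypticase soy agar with sodium azide 150 µg/ml and sulfamethoxazole 180 µg/ml. […] MICs were read by CLSI agar dilution (M7-A7) and interpreted per M100-S17.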

[13] = tested on: Enterobacter cloacae; experiment: Antimicrobial activity against aac(6')-Ib-cr-negative Enterobacter cloacae WH42T harboring qnrA gene by agar dilution method; assay type: functional
[14] = tested on: Enterobacter cloacae; experiment: Antimicrobial activity against aac(6')-Ib-cr-negative Enterobacter cloacae FJ67T harboring qnrS gene by agar dilution method; assay type: functional
[15] = tested on: Citrobacter freundii; experiment: Antimicrobial activity against aac(6')-Ib-cr-negative Citrobacter freundii JN64T harboring qnrA gene by agar dilution method; assay type: functional; how it was run: as §1
[16] = tested on: Klebsiella pneumoniae; experiment: Antimicrobial activity against aac(6')-Ib-cr-positive Klebsiella pneumoniae WH99 harboring wild-type GyrA, ParC, GyrB and qnrB genes by agar dilution method; assay type: functional; how it was run: as §2
[17] = tested on: Klebsiella pneumoniae; experiment: Antimicrobial activity against aac(6')-Ib-cr-positive Klebsiella pneumoniae JN41T harboring qnrB gene by agar dilution method; assay type: functional; how it was run: as §3
[18] = tested on: Citrobacter freundii; experiment: Antimicrobial activity against aac(6')-Ib-cr-positive Citrobacter freundii PU55T harboring wild-type GyrA, ParC, GyrB and qnrA genes by agar dilution method
[19] = tested on: Enterobacter cloacae; experiment: Antimicrobial activity against aac(6')-Ib-cr-negative Enterobacter cloacae GZ51T harboring qnrA gene by agar dilution method; assay type: functional
[20] = tested on: Klebsiella pneumoniae; experiment: Antimicrobial activity against aac(6')-Ib-cr-negative Klebsiella pneumoniae SY22 harboring GyrA S83I, ParC S80I mutant, wild-type GyrB and qnrS genes by agar dilution method; assay type: functional; how it was run: as §1
[21] = tested on: Escherichia coli; experiment: Antimicrobial activity against Escherichia coli J53 harboring wild-type GyrA, ParC, GyrB genes by agar dilution method
[22] = tested on: Klebsiella pneumoniae; experiment: Antimicrobial activity against aac(6')-Ib-cr-positive Klebsiella pneumoniae JN41 harboring GyrA S83I, ParC S80I mutant, wild-type GyrB and qnrB genes by agar dilution method; assay type: functional; how it was run: as §2
[23] = tested on: Enterobacter cloacae; experiment: Antimicrobial activity against aac(6')-Ib-cr-negative Enterobacter cloacae SH39 harboring GyrA S83I, ParC S80I mutant, wild-type GyrB and qnrA genes by agar dilution method; assay type: functional
[24] = tested on: Klebsiella pneumoniae; experiment: Antimicrobial activity against aac(6')-Ib-cr-positive Klebsiella pneumoniae JN132 harboring GyrA S83I, ParC S80I mutant, wild-type GyrB and qnrB genes by agar dilution method; assay type: functional; how it was run: as §2
[25] = tested on: Escherichia coli; experiment: Antimicrobial activity against aac(6')-Ib-cr-negative Escherichia coli PU12T harboring wild-type GyrA, GyrB, ParC and qnrS genes by agar dilution method; assay type: functional; how it was run: as §1
[26] = tested on: Citrobacter freundii; experiment: Antimicrobial activity against aac(6')-Ib-cr-positive Citrobacter freundii TJ15T harboring wild-type GyrA, ParC, GyrB genes by agar dilution method; assay type: functional; how it was run: as §1
[27] = tested on: Klebsiella pneumoniae; experiment: Antimicrobial activity against aac(6')-Ib-cr-positive Klebsiella pneumoniae SY26T harboring wild-type GyrA, ParC, GyrB and qnrB genes by agar dilution method; assay type: functional
How it was run: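 Transconjugants were made by conjugating a qnr/aac(6')-Ib-cr donor with azide-resistant E. coli J53. MICs were read by CLSI agar dilution (M7-A7) and interpreted per M100-S17.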

[28] = tested on: Citrobacter freundii; experiment: Antimicrobial activity against aac(6')-Ib-cr-positive Citrobacter freundii JS33 harboring GyrA T83I mutant, wild-type ParC, GyrB, qnrA and qnrB genes by agar dilution method; assay type: functional; how it was run: as §1
[29] = tested on: Enterobacter cloacae; experiment: Antimicrobial activity against aac(6')-Ib-cr-negative Enterobacter cloacae WH42 harboring wild-type GyrA, ParC, GyrB and qnrA genes by agar dilution method; assay type: functional
[30] = tested on: Citrobacter freundii; experiment: Antimicrobial activity against aac(6')-Ib-cr-positive Citrobacter freundii TJ15 harboring GyrA T83I, ParC S80I mutant, wild-type GyrB, qnrB genes by agar dilution method; assay type: functional; how it was run: as §1
[31] = tested on: Enterobacter cloacae; experiment: Antimicrobial activity against aac(6')-Ib-cr-negative Enterobacter cloacae SH39T harboring qnrA gene by agar dilution method; assay type: functional
[32] = tested on: Enterobacter cloacae; experiment: Antimicrobial activity against aac(6')-Ib-cr-negative Enterobacter cloacae GZ51 harboring qnrA gene by agar dilution method; assay type: functional
[33] = tested on: Klebsiella pneumoniae; experiment: Antimicrobial activity against aac(6')-Ib-cr-positive Klebsiella pneumoniae JN132T harboring qnrB gene by agar dilution method; assay type: functional; how it was run: as §3
[34] = tested on: Enterobacter cloacae; experiment: Antimicrobial activity against aac(6')-Ib-cr-negative Enterobacter cloacae FJ61T harboring qnrS gene by agar dilution method; assay type: functional
[35] = tested on: Citrobacter freundii; experiment: Antimicrobial activity against aac(6')-Ib-cr-negative Citrobacter freundii JN64 harboring GyrA T83I, wild-type ParC, GyrB and qnrA genes by agar dilution method; assay type: functional; how it was run: as §1
[36] = tested on: Citrobacter freundii; experiment: Antimicrobial activity against aac(6')-Ib-cr-positive Citrobacter freundii JN1 harboring GyrA T83I, ParC S80I mutant, wild-type GyrB and qnrA genes by agar dilution method; assay type: functional; how it was run: as §1
[37] = tested on: Enterobacter cloacae; experiment: Antimicrobial activity against aac(6')-Ib-cr-negative Enterobacter cloacae GZ47 harboring qnrB and qnrS genes by agar dilution method; assay type: functional
[38] = tested on: Klebsiella pneumoniae; experiment: Antimicrobial activity against aac(6')-Ib-cr-positive Klebsiella pneumoniae GZ40 harboring GyrA S83I, ParC S80I mutant, wild-type GyrB and qnrB genes by agar dilution method; assay type: functional; how it was run: as §1
[39] = tested on: Klebsiella pneumoniae; experiment: Antimicrobial activity against aac(6')-Ib-cr-negative Klebsiella pneumoniae SY22T harboring qnrS gene by agar dilution method; assay type: functional; how it was run: as §1
[40] = tested on: Enterobacter cloacae; experiment: Antimicrobial activity against aac(6')-Ib-cr-positive Enterobacter cloacae FJ63 harboring GyrA S83I, GyrA D87A, ParC S80I mutant, wild-type GyrB and qnrS genes by agar dilution method; assay type: functional
[41] = tested on: Escherichia coli; experiment: Antimicrobial activity against aac(6')-Ib-cr-positive Escherichia coli FJ3 harboring GyrA S83L, ParC S80R mutant, wild-type GyrB and qnrB genes by agar dilution method; assay type: functional; how it was run: as §1

NCC[C@H](O)C(=O)N[C@@H]1C[C@H](N)[C@@H](O[C@H]2O[C@H](CN)[C@@H](O)[C@H](O)[C@H]2O)[C@H](O)[C@H]1O[C@H]1O[C@H](CO)[C@@H](O)[C@H](N)[C@H]1O [AMIKACIN]
MIC [1]: 4 µg/mL (≈ 6.83 µM)
MIC [2]: 2 µg/mL (≈ 3.42 µM)
MIC [3]: 1 µg/mL (≈ 1.71 µM)
MIC [4]: 64 µg/mL (≈ 109 µM)
MIC [5]: 2 µg/mL (≈ 3.42 µM)
MIC [6]: 8 µg/mL (≈ 13.7 µM)
MIC [7]: 32 µg/mL (≈ 54.6 µM)
MIC [8]: 2 µg/mL (≈ 3.42 µM)
MIC [9]: 64 µg/mL (≈ 109 µM)
MIC [10]: 4 µg/mL (≈ 6.83 µM)
MIC [11]: 4 µg/mL (≈ 6.83 µM)
MIC [12]: 2 µg/mL (≈ 3.42 µM)
MIC [13]: 16 µg/mL (≈ 27.3 µM)
MIC [14]: 16 µg/mL (≈ 27.3 µM)
MIC [15]: > 256 µg/mL
MIC [16]: 2 µg/mL (≈ 3.42 µM)
MIC [17]: 4 µg/mL (≈ 6.83 µM)
MIC [18]: 4 µg/mL (≈ 6.83 µM)
MIC [19]: > 256 µg/mL
MIC [20]: 2 µg/mL (≈ 3.42 µM)
MIC [21]: 1 µg/mL (≈ 1.71 µM)
MIC [22]: 4 µg/mL (≈ 6.83 µM)
MIC [23]: 2 µg/mL (≈ 3.42 µM)
MIC [24]: 64 µg/mL (≈ 109 µM)
MIC [25]: 4 µg/mL (≈ 6.83 µM)
MIC [26]: 4 µg/mL (≈ 6.83 µM)
MIC [27]: 32 µg/mL (≈ 54.6 µM)
MIC [28]: 4 µg/mL (≈ 6.83 µM)
MIC [29]: 16 µg/mL (≈ 27.3 µM)
MIC [30]: 4 µg/mL (≈ 6.83 µM)
MIC [31]: 2 µg/mL (≈ 3.42 µM)
MIC [32]: > 256 µg/mL
MIC [33]: 64 µg/mL (≈ 109 µM)
MIC [34]: 2 µg/mL (≈ 3.42 µM)
MIC [35]: > 256 µg/mL
MIC [36]: 4 µg/mL (≈ 6.83 µM)
MIC [37]: 1 µg/mL (≈ 1.71 µM)
MIC [38]: 8 µg/mL (≈ 13.7 µM)
MIC [39]: 2 µg/mL (≈ 3.42 µM)
MIC [40]: > 256 µg/mL
MIC [41]: 4 µg/mL (≈ 6.83 µM)
